Measured values from ChEMBL document CHEMBL1124288, “Synthesis and analgesic properties of N-substituted trans-4a-aryldecahydroisoquinolines” (J Med Chem, 1988).

Columns and labels:
Mus musculus = test: Dose (sc) required for 50% reduction in frequency of writhing in mouse writhing analgesia test; type: functional
Rattus norvegicus = test: Dose (sc) required for a 2-s increase in reaction time in rat tail heat analgesia test; type: functional
Mu-type opioid receptor = Mu-type opioid receptor (Rattus norvegicus, UniProt P33535); test: Binding affinity to Opioid receptor mu 1 in rat brain using [3H]-NAL as radioligand; type: tissue-based
Sequence of Mu-type opioid receptor (P33535 whole entry): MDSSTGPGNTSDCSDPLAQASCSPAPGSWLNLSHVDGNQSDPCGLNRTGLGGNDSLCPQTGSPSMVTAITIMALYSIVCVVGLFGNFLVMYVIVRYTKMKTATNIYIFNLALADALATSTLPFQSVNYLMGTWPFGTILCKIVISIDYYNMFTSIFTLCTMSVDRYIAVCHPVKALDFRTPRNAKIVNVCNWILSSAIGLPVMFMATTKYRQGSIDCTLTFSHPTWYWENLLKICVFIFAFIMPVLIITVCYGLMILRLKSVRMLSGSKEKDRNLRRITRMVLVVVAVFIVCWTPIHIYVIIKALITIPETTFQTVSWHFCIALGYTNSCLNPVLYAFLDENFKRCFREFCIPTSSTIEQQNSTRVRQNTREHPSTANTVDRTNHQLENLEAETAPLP
Summary of the method: (§1)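 μ sites labelled with [3H]naloxone in rat brain homogenates. The assay details are given in an earlier report.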

[1] = target: Kappa-type opioid receptor (Cavia porcellus, UniProt P41144); test: Binding affinity to Opioid receptor kappa 1 in guinea pig cortex using [3H]EKC as radioligand
Sequence of Kappa-type opioid receptor (P41144 whole entry): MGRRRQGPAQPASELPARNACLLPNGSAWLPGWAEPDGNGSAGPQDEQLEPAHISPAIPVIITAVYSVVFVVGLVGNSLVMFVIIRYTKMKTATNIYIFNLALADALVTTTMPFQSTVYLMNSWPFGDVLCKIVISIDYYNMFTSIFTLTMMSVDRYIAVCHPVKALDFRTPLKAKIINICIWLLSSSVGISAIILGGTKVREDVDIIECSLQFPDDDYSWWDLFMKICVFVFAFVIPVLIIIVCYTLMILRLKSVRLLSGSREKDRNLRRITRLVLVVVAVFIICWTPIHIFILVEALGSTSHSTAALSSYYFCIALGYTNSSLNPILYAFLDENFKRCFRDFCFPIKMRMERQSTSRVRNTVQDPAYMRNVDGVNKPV

[2] = target: Kappa-type opioid receptor (Cavia porcellus) (UniProt P41144); test: Percent displacement of [3H]EKC from Opioid receptor kappa 1 in guinea pig cortex at 1000 nM conc. of compound
Sequence of Kappa-type opioid receptor (Cavia porcellus) (P41144 whole entry): as above

[3] = target: Kappa-type opioid receptor (Cavia porcellus) (UniProt P41144); test: Percent displacement of [3H]EKC from Opioid receptor kappa 1 in guinea pig cortex at 100 nM conc. of compound
[4] = target: Mu-type opioid receptor (Rattus norvegicus) (UniProt P33535); test: Binding affinity to Opioid receptor mu 1 in rat brain using [3H]NAL as radioligand; type: tissue-based; summary of the method: as §1
Sequence of Mu-type opioid receptor (Rattus norvegicus) (P33535 whole entry): as the sequence (P33535 whole entry) above

[5] = target: Mu-type opioid receptor (Rattus norvegicus) (UniProt P33535); test: Percent displacement of [3H]-NAL from Opioid receptor mu 1 in rat brain at 1000 nM conc. of compound; type: tissue-based
[6] = target: Kappa-type opioid receptor (Cavia porcellus) (UniProt P41144); test: Percent displacement of [3H]EKC from Opioid receptor kappa 1 at 1000 nM conc. of compound
[7] = target: Mu-type opioid receptor (Rattus norvegicus) (UniProt P33535); test: Percent displacement of [3H]NAL from Opioid receptor mu 1 at 1000 nM conc. of compound
[8] = target: Kappa-type opioid receptor (Cavia porcellus) (UniProt P41144); test: Percent displacement of [3H]EKC from Opioid receptor kappa 1 at 100 nM conc. of compound
[9] = target: Mu-type opioid receptor (Rattus norvegicus) (UniProt P33535); test: Binding affinity to mu opioid receptor in rat brain using [3H]NAL as radioligand; type: tissue-based; summary of the method: as §1
[10] = Mus musculus, sc, read-out: ED50

Compound `CN1CCC2(c3cccc(O)c3)CCCC[C@H]2C1` (stereo in doubt; 13) has an ED50 (Mus musculus) of 0.5 mg/kg and an ED2sec (Rattus norvegicus) of 0.4 mg/kg.
For `Oc1cccc(C23CCCC[C@H]2CN(CCc2ccccc2)CC3)c1` (single isomer, unassigned; (-)), the Ki (Mu-type opioid receptor) was 0.23 nM and the Ki [1] was 89 nM.
`Oc1cccc(C23CCCC[C@H]2CN(CCc2ccccc2)CC3)c1` (some centres not stated) gave an ED50 (Mus musculus; [10]) of 0.3 mg/kg and an ED2sec (Rattus norvegicus) of 0.08 mg/kg.
Compound `CC(C)=CCN1CC[C@]2(C)c3cc(O)ccc3C[C@H]1[C@H]2C` [(+)-PENTAZOCINE] has an ED50 (Mus musculus; [10]) of 2 mg/kg, a Ki (Mu-type opioid receptor) of 6.9 nM and a Ki [1] of 75 nM. For the same compound, the ED2sec (Rattus norvegicus) was 2.6 mg/kg.
Work on `Oc1cccc(C23CCCC[C@H]2CN(CCc2ccccc2)CC3)c1` (single isomer, unassigned; (+)) yielded a Displacement [2] of 53%, a Displacement [3] of 8% and a Displacement [4] of 19%. It also gave a Displacement [5] of 74%.
`C=CCN1CC[C@]23c4c5ccc(O)c4O[C@H]2[C@@H](O)C=C[C@H]3[C@H]1C5` [NALORPHINE] gave an ED50 (Mus musculus; [10]) of 0.7 mg/kg, a Ki (Mu-type opioid receptor) of 6.5 nM and a Ki [1] of 15 nM. For the same compound, the ED2sec (Rattus norvegicus) was greater than 100 mg/kg.
`CC(C)=CCN1CCC2(c3cccc(O)c3)CCCC[C@H]2C1` (some centres not stated) was tested, and the ED50 (Mus musculus; [10]) was 1 mg/kg and the ED2sec (Rattus norvegicus) was 1.5 mg/kg.
`CN1CC[C@]23c4c5ccc(O)c4O[C@H]2[C@@H](O)C=C[C@H]3[C@H]1C5` [MORPHINE] showed an ED50 (Mus musculus; [10]) of 0.9 mg/kg and an ED2sec (Rattus norvegicus) of 0.7 mg/kg.
Work on `C=CCN1CCC2(c3cccc(O)c3)CCCC[C@H]2C1` (single isomer, unassigned; (+)) yielded a Displacement [6] of 16%, a Displacement [4] of 15% and a Displacement [7] of 42%. For the same compound, the Displacement [8] was 2%.
`Oc1cccc(C23CCCC[C@H]2CN(CC2CC2)CC3)c1` (single isomer, unassigned; (+)) [listing 1 of 2 here] showed an ED50 (Mus musculus) greater than 50 mg/kg and an ED2sec (Rattus norvegicus) greater than 50 mg/kg.
With `CN1CCC2(c3cccc(O)c3)CCCC[C@H]2C1` (single isomer, unassigned; (-)) the ED50 (Mus musculus) was 2.1 mg/kg, the Ki (Mu-type opioid receptor) was 8.9 nM and the Ki [1] was 433 nM. The ED2sec (Rattus norvegicus) was 1.6 mg/kg.
Compound `CCCN1CCC2(c3cccc(O)c3)CCCC[C@H]2C1` (single isomer, unassigned; (-)) [listing 1 of 2 here] has a Ki (Mu-type opioid receptor) of 473 nM.
`C=CCN1CCC2(c3cccc(O)c3)CCCC[C@H]2C1` (some centres not stated) was tested, and the ED50 (Mus musculus; [10]) was 1 mg/kg and the ED2sec (Rattus norvegicus) was 1.4 mg/kg.
For `CCN1CCC2(c3cccc(O)c3)CCCC[C@H]2C1` (some centres not stated), the ED50 (Mus musculus; [10]) was 18.2 mg/kg, the Ki (Mu-type opioid receptor) was 29 nM and the Ki [1] was 529 nM. It also gave an ED2sec (Rattus norvegicus) greater than 100 mg/kg.
`CN1CCC2(c3ccccc3)CCCC[C@H]2C1` (some centres not stated) showed an ED50 (Mus musculus; [10]) of 3.5 mg/kg and an ED2sec (Rattus norvegicus) of 8.8 mg/kg.
Work on `Oc1cccc(C23CCCC[C@H]2CN(CC2CC2)CC3)c1` (single isomer, unassigned; (-)) yielded an ED50 (Mus musculus) of 2.2 mg/kg, a Ki (Mu-type opioid receptor) of 4.2 nM and a Ki [1] of 2.5 nM. The ED2sec (Rattus norvegicus) was 3 mg/kg.
`CCN1CCC2(c3cccc(O)c3)CCCC[C@H]2C1` (single isomer, unassigned; (+)) showed a Displacement [9] of 34%, a Displacement [2] of 15% and a Displacement [3] of 0%. For the same compound, the Displacement [5] was 70%.
With `Oc1cccc(C23CCCC[C@H]2CN(CC2CCC2)CC3)c1` (some centres not stated) the ED50 (Mus musculus; [10]) was 0.6 mg/kg.
Work on `Oc1cccc(C23CCCC[C@H]2CN(CC2CC2)CC3)c1` (single isomer, unassigned; (+)) [listing 2 of 2 here] yielded a Displacement [2] of 32%, a Displacement [3] of 5% and a Displacement [4] of 4%. It also gave a Displacement [5] of 35%.
`CCCN1CCC2(c3cccc(O)c3)CCCC[C@H]2C1` (some centres not stated) showed an ED50 (Mus musculus; [10]) of 1.5 mg/kg and an ED2sec (Rattus norvegicus) of 1.3 mg/kg.
Work on `CN1CCC2(c3cccc(O)c3)CCCC[C@H]2C1` (single isomer, unassigned; (+)) yielded an ED50 (Mus musculus) of 0.4 mg/kg, a Ki (Mu-type opioid receptor) of 0.96 nM and a Ki [1] of 61 nM. It also gave an ED2sec (Rattus norvegicus) of 0.3 mg/kg.
`COc1cccc(C23CCCC[C@H]2CN(C)CC3)c1` (some centres not stated) was tested, and the ED50 (Mus musculus; [10]) was 1.2 mg/kg and the ED2sec (Rattus norvegicus) was 3.3 mg/kg.
`C[C@H]1[C@H]2Cc3ccc(O)cc3[C@]1(C)CCN2CC1CC1` [CYCLAZOCINE] showed an ED50 (Mus musculus; [10]) of 0.07 mg/kg, a Ki (Mu-type opioid receptor) of 1.2 nM and a Ki [1] of 1.3 nM.
`CCCN1CCC2(c3cccc(O)c3)CCCC[C@H]2C1` (single isomer, unassigned; (-)) [listing 2 of 2 here] showed a Displacement [2] of 46% and a Displacement [3] of 12%.
`Oc1cccc(C23CCCC[C@H]2CN(CC2CC2)CC3)c1` (stereo in doubt; 29) gave an ED50 (Mus musculus) of 3.3 mg/kg and an ED2sec (Rattus norvegicus) of 5.6 mg/kg.
Work on `CCCN1CCC2(c3cccc(O)c3)CCCC[C@H]2C1` (single isomer, unassigned; (+)) yielded a Displacement [3] of 4%, a Displacement [4] of 43% and a Displacement [5] of 83%.
